Source: ChEMBL document CHEMBL1921722, “In vitro and in vivo evaluation of select kahalalide F analogs with antitumor and antifungal activities” (Bioorg Med Chem, 2011)
The source made the active and inactive calls.

What was measured:
KM12 = experiment: Cytotoxicity against human KM12 cells by sulforhodamine B assay; format: functional
Summary of the method: (§1)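 NCI Developmental Therapeutics Program 60-cell-line human tumor panel screen, run at NCI. A single-concentration pre-screen was followed by a five-concentration dose-response in 10-fold steps. GI50 is the concentration that reduces growth of treated cells to half that of untreated control cells. TGI is the concentration that completely halts growth.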

A549 = experiment: Cytotoxicity against human A549 cells by sulforhodamine B assay; format: functional
Summary of the method: (§2)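 Run at NCI in the DTP 60-cell-line human tumor panel by standard procedure. Compounds were first screened at a single concentration, then tested at five tenfold-spaced concentrations. GI50 is the concentration reducing treated-cell growth to half that of untreated controls; TGI is the concentration completely halting growth.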

LOX IMVI [1] = experiment: Cytotoxicity against human LOXIMVI cells assessed as cell growth at 8 nM by sulforhodamine B assay relative to control; format: functional; conditions: read-out: Activity
BT-549 [2] = experiment: Cytotoxicity against human BT549 cells assessed as cell growth at 80 uM by sulforhodamine B assay relative to control; format: functional; conditions: read-out: Activity; summary of the method: as §2
MOLT-4 [3] = experiment: Cytotoxicity against human MOLT4 cells assessed as cell growth at 80 nM by sulforhodamine B assay relative to control; format: functional; conditions: read-out: Activity
HCC 2998 [4] = experiment: Cytotoxicity against human HCC2998 cells assessed as cell growth at 8 nM by sulforhodamine B assay relative to control; format: functional; conditions: read-out: Activity
SK-MEL-28 = experiment: Cytotoxicity against human SK-MEL-28 cells by sulforhodamine B assay; format: functional; summary of the method: as §1
SF-539 [5] = experiment: Cytotoxicity against human SF539 cells assessed as cell growth at 80 nM by sulforhodamine B assay relative to control; format: functional; conditions: read-out: Activity
MOLT-4 [6] = experiment: Cytotoxicity against human MOLT4 cells assessed as cell growth at 8 uM by sulforhodamine B assay relative to control; format: functional; conditions: read-out: Activity
SNB-19 [7] = experiment: Cytotoxicity against human SNB19 cells assessed as cell growth at 8 nM by sulforhodamine B assay relative to control; format: functional; conditions: read-out: Activity
HCC 2998 [8] = experiment: Cytotoxicity against human HCC2998 cells by sulforhodamine B assay; format: functional
Summary of the method: (§3)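 Run by the NCI Developmental Therapeutics Program on its 60-line human tumour cell panel using the standard procedure. Compounds went through a single-concentration prescreen first, and those active by NCI criteria went on to a five-concentration growth-inhibition test. GI50 is the concentration that cuts growth of treated cells to half that of untreated control cells.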

MDA-MB-435 = experiment: Cytotoxicity against human MDA-MB-435 cells assessed as cell growth at 80 nM by sulforhodamine B assay relative to control; format: functional; conditions: read-out: Activity
HOP-92 = experiment: Cytotoxicity against human HOP92 cells by sulforhodamine B assay; format: functional; summary of the method: as §3
SF-539 [9] = experiment: Cytotoxicity against human SF539 cells assessed as cell growth at 80 uM by sulforhodamine B assay relative to control; format: functional; conditions: read-out: Activity
OVCAR-8 [10] = experiment: Cytotoxicity against human OVCAR8 cells assessed as cell growth at 8 nM by sulforhodamine B assay relative to control; format: functional; conditions: read-out: Activity
IGROV-1 = experiment: Cytotoxicity against human IGROV1 cells assessed as cell growth at 800 nM by sulforhodamine B assay relative to control; format: functional; conditions: read-out: Activity
EKVX = experiment: Cytotoxicity against human EKVX cells assessed as cell growth at 8 nM by sulforhodamine B assay relative to control; format: functional; conditions: read-out: Activity
MDA-MB-231 = experiment: Cytotoxicity against human MDA-MB-231 cells assessed as cell growth at 8 uM by sulforhodamine B assay relative to control; format: functional; conditions: read-out: Activity
BT-549 [11] = experiment: Cytotoxicity against human BT549 cells assessed as cell growth at 8 nM by sulforhodamine B assay relative to control; format: functional; conditions: read-out: Activity; summary of the method: as §2
LOX IMVI [12] = experiment: Cytotoxicity against human LOXIMVI cells assessed as cell growth at 8 uM by sulforhodamine B assay relative to control; format: functional; conditions: read-out: Activity
OVCAR-4 = experiment: Cytotoxicity against human OVCAR4 cells assessed as cell growth at 8 nM by sulforhodamine B assay relative to control; format: functional; conditions: read-out: Activity
OVCAR-8 [13] = experiment: Cytotoxicity against human OVCAR8 cells assessed as cell growth at 8 uM by sulforhodamine B assay relative to control; format: functional; conditions: read-out: Activity
PC-3 = experiment: Cytotoxicity against human PC3 cells by sulforhodamine B assay; format: functional; summary of the method: as §1
SN12C = experiment: Cytotoxicity against human SN12C cells assessed as cell growth at 80 uM by sulforhodamine B assay relative to control; format: functional; conditions: read-out: Activity
COLO 205 = experiment: Antitumor activity against human COLO205 cells xenografted in mouse assessed as tumor cell killing at 4.7 mg/kg, ip qd for 4 days by MTT assay; format: functional, organism-based; set-up: dose 4.7 mg/kg
Summary of the method: (§4)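 Hollow-fiber assay in mice. Tumor lines were grown in RPMI-1640 with 10% FBS and 2 mM glutamine. Cells at 2 × 10^6 cells/ml were loaded into 1 mm PVDF fibers (500,000 Da cutoff), heat-sealed at 2 cm and held 24–48 h at 37 °C, 5% CO2 before implantation. Compound was given IP. Fibers were collected the day after the fourth treatment for MTT (OD 540 nm, group means). A ≥50% cut in percent net growth versus vehicle counted as positive.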

NCI-H460 = experiment: Cytotoxicity against human NCI-H460 cells assessed as cell growth at 80 nM by sulforhodamine B assay relative to control; format: functional; conditions: read-out: Activity
SK-OV-3 = experiment: Cytotoxicity against human SKOV3 cells by sulforhodamine B assay; format: functional; summary of the method: as §1
MCF7 = experiment: Cytotoxicity against human MCF7 cells assessed as cell growth at 80 nM by sulforhodamine B assay relative to control; format: functional; conditions: read-out: Activity
OVCAR-3 = experiment: Antitumor activity against human OVCAR3 cells xenografted in mouse assessed as tumor cell killing at 4.7 mg/kg, ip qd for 4 days by MTT assay; format: functional, organism-based; set-up: dose 4.7 mg/kg; summary of the method: as §4
HOP-62 = experiment: Cytotoxicity against human HOP62 cells assessed as cell growth at 800 nM by sulforhodamine B assay relative to control; format: functional; conditions: read-out: Activity
NCI-H23 = experiment: Cytotoxicity against human NCI-H23 cells assessed as cell growth at 800 nM by sulforhodamine B assay relative to control; format: functional; conditions: read-out: Activity
HCT-116 = experiment: Cytotoxicity against human HCT116 cells by sulforhodamine B assay; format: functional; summary of the method: as §3
SNB-19 [14] = experiment: Cytotoxicity against human SNB19 cells assessed as cell growth at 800 nM by sulforhodamine B assay relative to control; format: functional; conditions: read-out: Activity
OVCAR-8 [15] = experiment: Cytotoxicity against human OVCAR8 cells assessed as cell growth at 80 nM by sulforhodamine B assay relative to control; format: functional; conditions: read-out: Activity
HCC 2998 [16] = experiment: Cytotoxicity against human HCC2998 cells assessed as cell growth at 80 uM by sulforhodamine B assay relative to control; format: functional; conditions: read-out: Activity

With `C/C=C1\NC(=O)[C@H](Cc2ccccc2)NC(=O)[C@@H](C(C)C)NC(=O)[C@@H]([C@@H](C)CC)NC(=O)[C@H](NC(=O)[C@H](NC(=O)[C@H](CCCNCc2ccc(N3CCOCC3)cc2)NC(=O)[C@H]2CCCN2C(=O)[C@H](NC(=O)[C@@H](NC(=O)[C@@H](NC(=O)[C@H](NC(=O)CCCC(C)C)C(C)C)[C@@H](C)O)C(C)C)C(C)C)[C@@H](C)CC)[C@@H](C)OC(=O)[C@H](C(C)C)NC1=O` the LC50 (KM12) was > 75.9 µM, the GI50 (KM12; read-out: GI50) was 201 nM and the GI50 (KM12; read-out: pGI50 (converted)) was 200 nM. The GI50 (A549; read-out: GI50) was 175 nM, the GI50 (A549; read-out: pGI50 (converted)) was 174 nM and the growth at 0.008 µM (LOX IMVI [1]) was 95%. For the same compound, the growth at 80 µM (BT-549 [2]) was -49%, the growth at 0.08 µM (MOLT-4 [3]) was 95% and the growth at 0.008 µM (HCC 2998 [4]) was 97%. For the same compound, the GI50 (SK-MEL-28) was 1380 nM, the TGI (SK-MEL-28; read-out: pTGI (converted)) was 2570 nM and the growth at 0.08 µM (SF-539 [5]) was 101%. The growth at 8 µM (MOLT-4 [6]) was 83%, the growth at 0.008 µM (SNB-19 [7]) was 95% and the LC50 (HCC 2998 [8]) was 3.31 µM. For the same compound, the GI50 (HCC 2998 [8]; read-out: GI50) was 250 nM, the TGI (HCC 2998 [8]; read-out: TGI) was 877 nM and the GI50 (HCC 2998 [8]; read-out: pGI50 (converted)) was 251 nM. For the same compound, the TGI (HCC 2998 [8]; read-out: pTGI (converted)) was 871 nM, the growth at 0.08 µM (MDA-MB-435) was 99% and the GI50 (HOP-92) was 1700 nM. It also gave an LC50 (HOP-92) of 47.9 µM, a TGI (HOP-92; read-out: pTGI (converted)) of 7.08 µM and a growth at 80 µM (SF-539 [9]) of -63%. For the same compound, the growth at 0.008 µM (OVCAR-8 [10]) was 99%, the growth at 0.8 µM (IGROV-1) was 55% and the growth at 0.008 µM (EKVX) was 102%. The growth at 8 µM (MDA-MB-231) was 20%, the growth at 0.008 µM (BT-549 [11]) was 106% and the growth at 8 µM (LOX IMVI [12]) was 20%. The growth at 0.008 µM (OVCAR-4) was 103%, the growth at 8 µM (OVCAR-8 [13]) was -34% and the LC50 (PC-3) was 741 nM. The GI50 (PC-3; read-out: GI50) was 156 nM, the TGI (PC-3; read-out: TGI) was 340 nM and the GI50 (PC-3; read-out: pGI50 (converted)) was 155 nM. The TGI (PC-3; read-out: pTGI (converted)) was 339 nM, the growth at 80 µM (SN12C) was -17% and the Activity (COLO 205) was “inactive”. The growth at 0.08 µM (NCI-H460) was 103%, the GI50 (SK-OV-3; read-out: GI50) was 178 nM and the TGI (SK-OV-3; read-out: TGI) was 415 nM. The GI50 (SK-OV-3; read-out: pGI50 (converted)) was 178 nM, the TGI (SK-OV-3; read-out: pTGI (converted)) was 417 nM and the growth at 0.08 µM (MCF7) was 107%. For the same compound, the Activity (OVCAR-3) was “inactive”, the growth at 0.8 µM (HOP-62) was 95% and the growth at 0.8 µM (NCI-H23) was 103%. The GI50 (HCT-116) was 1550 nM, the LC50 (HCT-116) was 6.03 µM and the TGI (HCT-116; read-out: pTGI (converted)) was 3.09 µM. The growth at 0.8 µM (SNB-19 [14]) was 90%, the growth at 0.08 µM (OVCAR-8 [15]) was 98% and the growth at 80 µM (HCC 2998 [16]) was -69%.
